Compounds with a hit are over-represented: about 2.5% of the library has one in this group of screens.
SIAE primary = human SIAE inhibitors, primary screen, biochemical, fluorescence polarization, FP-Rh probe, 1536-well HTS | SIAE FP-Rh probe binding | inhibition, % at 9.66 µM | 0.69% of 370,000 active | AID 1053197, 2014;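 active = inhibition above a cutoff: mean of compounds within the control limits plus 3 SD of those, cut at about 17% in these data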;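 also: 0% = plate median of compound wells and 100% = probe without SIAE protein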
Target sequence (Q9HAT2 whole entry, looked up): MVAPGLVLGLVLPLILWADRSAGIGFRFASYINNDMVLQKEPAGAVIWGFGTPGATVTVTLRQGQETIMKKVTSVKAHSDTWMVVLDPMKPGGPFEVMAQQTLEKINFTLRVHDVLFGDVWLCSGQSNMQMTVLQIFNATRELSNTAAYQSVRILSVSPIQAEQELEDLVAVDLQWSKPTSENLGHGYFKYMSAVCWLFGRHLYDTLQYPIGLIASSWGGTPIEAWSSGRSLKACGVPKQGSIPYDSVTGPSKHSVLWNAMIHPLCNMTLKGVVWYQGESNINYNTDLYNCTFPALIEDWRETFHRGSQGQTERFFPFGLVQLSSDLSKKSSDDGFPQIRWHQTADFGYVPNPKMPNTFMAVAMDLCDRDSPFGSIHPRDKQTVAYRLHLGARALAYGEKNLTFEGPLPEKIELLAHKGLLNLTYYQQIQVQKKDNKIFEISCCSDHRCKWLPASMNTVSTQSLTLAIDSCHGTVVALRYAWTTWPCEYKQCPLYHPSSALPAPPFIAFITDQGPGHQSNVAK
PRMT1 inh = PRMT1 methyltransferase inhibitors, primary screen, biochemical, fluorescence polarization; AID 652257, 2013; inhibition, % at 2.79 µM; 1.3% of 370,000 active; recombinant PRMT1, activity-based probe fluorescence polarization;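 active = inhibition above about 21% made by adding two undisclosed values, limit read from the data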
ABHD4 inh = ABHD4 inhibitors, primary screen, biochemical, fluorescence polarization, mouse | (Lyso)-N-acylphosphatidylethanolamine lipase (Mus musculus), Q8VD66 | purified mABHD4, FP-Rh probe fluorescence polarization | inhibition, % at 8.92 µM | 0.54% of 370,000 active;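 active = inhibition exceeding the mean over every tested compound plus 3 SD, cut at about 30% in these data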;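 also: 0% = plate median of compound wells and 100% = S159A mutant with DMSO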
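system = mouse ABHD4 enzyme, wild type | medium = HEPES pH 7.0, NaCl, Pluronic buffer | also added = FP-Rh probe | incubation = Enzyme–compound pre-incubation 45 min, then probe 60 min, both 25 °C | technique = fluorescence polarization, excitation 525 nm, emission 598 nm, BODIPY TMR filters | controls = S159A mutant high control, sample median low control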
TCR-CD3 inh = inhibitors of human TCR-CD3 interaction, primary screen, biochemical, fluorescence, TAMRA-labeled TCR probe. 0.37% of 360,000 active. inhibition, % at 9.4 µM. T-cell receptor (TCR);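 also: recombinant mutant TCR 2C K166C tagged with TAMRA read by polarization; 0% = receptor in buffer alone and 100% = receptor with positive control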
HTRA1 inh = HTRA1 serine protease inhibitors, primary screen, biochemical, fluorescence polarization, HTS; Q92743; recombinant HTRA1, FP-rhodamine activity-based probe; inhibition, % at 5.96 µM; 0.5% of 340,000 active; AID 504803, 2011; in the data active = inhibition above about 36%;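 also: 0% = enzyme with DMSO and 100% = wells lacking enzyme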
HTRA1 inh conf = HTRA1 protease inhibitors, retest, confirmation, biochemical, fluorescence polarization; AID 540248, 2011; recombinant HTRA1, FP-rhodamine activity-based probe; shares compounds with HTRA1 inh; inhibition, % at 5.96 µM; 66% of 1,600 active;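 active = mean inhibition over three repeats above a set limit taken from the earlier primary screen, cut at about 37% in these data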;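 also: 0% = HTRA1 with DMSO and 100% = wells lacking HTRA1; inhibitors block probe binding so polarization drops and inhibition rises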
BSA probe FL = compounds interfering with TAMRA-BSA probe, counter-screen for TCR-CD3 interaction inhibitor project, biochemical, fluorescence, TAMRA-labeled BSA | shares compounds with TCR-CD3 inh | TAMRA-labeled BSA probe fluorescence counterscreen | 10% of 1,200 active | inhibition, % at 9.4 µM; in the data active = inhibition above about 23%;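 also: 0% = buffer low control and 100% = reference high control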
TCR-CD3 inh conf = TCR-CD3 interaction inhibitors, retest, confirmation, biochemical, fluorescence, TAMRA-labeled TCR probe | shares compounds with TCR-CD3 inh | TAMRA-labeled TCR probe fluorescence binding assay | inhibition, % at 9.4 µM | 48% of 1,200 active | AID 652036, 2013
PRMT1 inh conf = PRMT1 methyltransferase inhibitors, confirmation, biochemical, fluorescence polarization, triplicate. 42% of 3,300 active. shares compounds with PRMT1 inh. inhibition, % at 2.79 µM. recombinant His-PRMT1, activity-based probe fluorescence polarization. AID 687036, 2013;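 active = mean inhibition across replicates above the hit cutoff derived for the earlier primary screen, cut at about 22% in these data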
ABHD4 confirm = ABHD4 inhibitors, retest, confirmation, biochemical, fluorescence polarization, mouse. shares compounds with ABHD4 inh. purified mABHD4, FP-Rh probe fluorescence polarization. inhibition, % at 8.92 µM. 55% of 1,800 active. AID 720658, 2013;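 active = mean inhibition across replicates above the hit cutoff set in the primary screen, cut at about 30% in these data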;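 also: 0% = wild-type ABHD4 with DMSO and 100% = catalytically dead S159A mutant with DMSO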
SIAE inh conf = human SIAE inhibitors, retest, confirmation, biochemical, fluorescence polarization, FP-Rh probe, triplicate | shares compounds with SIAE primary | SIAE FP-Rh activity-based probe | inhibition, % at 9.66 µM | 13% of 2,300 active;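 active = mean inhibition of the replicates above the hit cutoff set in the primary screen, cut at about 17% in these data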;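 also: 0% = SIAE with DMSO and probe and 100% = probe without SIAE; inhibitors lower polarization as more probe stays unbound to SIAE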
Active calls of the source: *; . = no result given; + = active, no number; ! = a repeat was not active. Rule as the data show it, unless noted: active = inhibition above about 19%; inactive = the rest.

SMILES	SIAE primary	PRMT1 inh	ABHD4 inh	TCR-CD3 inh	HTRA1 inh	HTRA1 inh conf	ABHD4 confirm	others
O=C1NC(=O)N(Cc2ccc(F)cc2)C(=O)/C1=C\C=C\c1ccco1	-10	20	-11	-12	1	.	.
CCN(CC)c1ccc(N=Cc2c(O)[nH]c(=O)[nH]c2=O)cc1	10	31*	57*	13	53*	20	1
CN1C(=O)[C@@]23C[C@]4(c5c[nH]c6ccccc56)c5ccccc5N(S(=O)(=O)c5ccccc5)[C@@H]4N2C(=O)[C@@H]1SS3	3	1	-5	.	.	.	.
CN(C)[C@@H]1C(=O)C(C(N)=O)=C(O)[C@@]2(O)C(=O)C3=C(O)c4c(O)ccc(Cl)c4[C@@](C)(O)C3C[C@@H]12 (some centres undefined)	11	27*	60*	12	40*	17	25	PRMT1 inh conf=8
Oc1ccc(/C=N/NP(=S)(c2ccccc2)c2ccccc2)c(O)c1O	-1	12	28	6	75*	85*	.
CN1CCc2cc3c(c4c2C1Cc1ccccc1-4)OCO3 (centres undefined)	24*	51*	46*	7	68*	2	50*	SIAE inh conf=3
CC(C)Nc1ccc(Nc2ccccc2)cc1	12	25*	43*	-3	69*	53*	34*	PRMT1 inh conf=70*
S=P(c1ccccc1)(c1ccccc1)c1c[n+](Cc2ccccc2)c2ccccn12	-2	-3	4	.	.	.	.
CN1OC[C@@H]2CN[C@H](c3ccc(Br)cc3)C[C@@H]21	-7	1	10	5	-3	.	.
N#CC1c2ccccc2-n2nncc2CN1C(=O)c1ccccc1F (centres undefined)	-5	-1	7	4	.	.	.
O=C1C=C(N2CC2)c2ccccc2C1=O	17	17	67*	17	51*	31	30*
CC1=C(O)C(=O)C=C2C1=CC=C1C2(C)CCC2(C)C3CC(C)(C(=O)O)CCC3(C)CCC12C (centres undefined)	13	35*	49*	2	48*	45*	48*	PRMT1 inh conf=50*
O=C(NC1CN2CCC1CC2)c1cc(-c2ccc(Cl)cc2)nc2ccccc12 (centres undefined)	4	-2	8	.	.	.	.
CC1=C2[C@@H]3OC(=O)[C@H](C)C3CC[C@@]2(C)C=CC1=O (some centres undefined)	-3	-2	5	-3	-1	.	.
NP(=O)(OCCCc1ccccc1)c1ccccc1 (centres undefined)	-3	0	10	-3	-1	.	.
O=C(N/N=C1/CN2CCC1CC2)c1cc2ccccc2cc1O	17*	2	39*	9	55*	12	19
Cc1cccc(N2C(=O)NC(=O)/C(=C/c3cc4c(cc3[N+](=O)[O-])OCO4)C2=O)c1	11	28*	39*	3	41*	3	13	PRMT1 inh conf=55*
CCN(CC)c1ccc(N=Cc2c(O)n(Cc3ccccc3)c(=O)[nH]c2=O)cc1	8	2	13	2	8	.	.
CC(Cc1ccc(O)cc1)NCC(O)c1ccc(O)c(O)c1 (centres undefined)	9	25*	53*	8	54*	53*	60*	PRMT1 inh conf=11
CC(c1ccccc1)n1cc(C(=O)NC2CCCC2)nn1 (centres undefined)	-2	0	-2	.	.	.	.
CCOC(=O)[C@]12Cc3cc(C)ccc3[C@H]1N(C1CCCCC1)C(=O)c1cc(OC)ccc12	-4	3	-11	-1	.	.	.
CC[n+]1c(-c2ccccc2)c2cc(N)ccc2c2ccc(N)cc21	54*	37*	82*	90*	109*	118*	105*	BSA probe FL=103*;TCR-CD3 inh conf=93*;PRMT1 inh conf=11;SIAE inh conf=67*
C=CCN1CCc2cccc3c2[C@H]1Cc1ccc(O)c(O)c1-3	15	40*	44*	7	63*	80*	24
O=c1[nH]c2ccccc2n1C1CCN(C(CCc2ccccc2)c2nnnn2C2CCCC2)CC1 (centres undefined)	3	3	-2	-7	.	.	.
NCCc1cc(O)c(O)cc1O	91*	43*!	45*	170*	73*	48*	92*	BSA probe FL=+;TCR-CD3 inh conf=+
C[n+]1c(-c2ccccc2)c2cc(N)ccc2c2ccc(N)cc21	49*	66*	75*	116*	97*	123*	111*	BSA probe FL=160*;TCR-CD3 inh conf=130*
COc1cccc2c1C(=O)c1c(O)c3c(c(O)c1C2=O)CC(O)(C(C)=NO)CC3OC1CC(N)C(O)C(C)O1 (centres undefined)	55*	145*	59*	143*	56*	67*	59*	BSA probe FL=167*;TCR-CD3 inh conf=136*;PRMT1 inh conf=139*;SIAE inh conf=44*
O=C(CN1C(=O)[C@@H](Cc2ccccc2)N=C(c2ccccc2)c2ccccc21)NC1CCCCC1	-8	-1	-2	.	.	.	.
COc1ccc(CN2CCCC(C(=O)c3cccc(Cl)c3)C2)cc1 (centres undefined)	-1	4	-4	1	0	.	.
Oc1cccc2nc3ccccc3nc12	18*	-2	18	0	67*	60*	.	SIAE inh conf=-10
